Measurements as given in article PMC6851786 (Journal of Clinical Pharmacology, 2019).
Entries after “also recorded” stand apart in the source; their conditions may differ. Where two headings read alike, the source gives them in different places. Each block holds one compound with its values, some of them ahead of it.

Columns and labels:
[1] = cited from earlier work
[2] = with the CYP1A2 inhibitor fluvoxamine; cited from earlier work
[3] = cited from earlier work; remark: listed apart in the source
[4] = Safety assessment; assay type: in vivo, human (healthy adult subjects)
[5] = test system: CYP1A2; details: healthy subjects; cited from earlier work
[6] = test system: CYP3A4/5 and CYP1A2; details: human liver microsomes; ref data on file; cited from earlier work
[7] = Part 2: effect of CYP3A inhibitor itraconazole on avadomide PK; assay type: in vivo, human (healthy adult subjects); details: for Tmax / Vd/F / half-life / AUC(0-inf) / AUC(0-t) / Cmax: human, plasma
Outline: (§1)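 Open-label, nonrandomized, single-sequence crossover in healthy adults, each subject serving as own control. Plasma for test compound was taken predose and at 0.5, 1, 2, 3, 4, 6, 8, 12, 24, 48 and 72 h postdose and assayed by validated LC-MS/MS (LLOQ 1 ng/mL; range 1–400 ng/mL). Parameters came from noncompartmental analysis, including apparent volume. The ANOVA used ln AUC0-t, AUC0-inf and Cmax, with treatment fixed and subject random. Combination/alone geometric mean ratios are given with 90% CI.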

[8] = cited from earlier work; remark: listed apart in the source
[9] = Part 4: effect of CYP3A4 inducer rifampin on avadomide PK; assay type: in vivo, human (healthy adult subjects); details: for Tmax / Vd/F / half-life / AUC(0-inf) / AUC(0-t) / Cmax: human, plasma; for AUC(0-inf): AUC0-inf; for AUC(0-inf) / AUC(0-t) / Cmax: Geometric LS Means; for AUC(0-t): AUC0-t
Outline: as §1

[10] = across the 0.5- to 3.5-mg dose range; cited from earlier work
[11] = Part 3: effect of CYP1A2 inhibitor fluvoxamine on avadomide PK; assay type: in vivo, human (healthy adult subjects); details: for Tmax / Vd/F / half-life / AUC(0-inf) / AUC(0-t) / Cmax: human, plasma; for AUC(0-inf): AUC0-inf; for AUC(0-inf) / AUC(0-t) / Cmax: Geometric LS Means; for AUC(0-t): AUC0-t
Outline: as §1

[12] = with the CYP3A4 inducer carbamazepine
[13] = with the CYP3A inhibitor ketoconazole
[14] = Part 4, following rifampin alone
[15] = Part 3, following fluvoxamine alone
[16] = avadomide + itraconazole/avadomide
[17] = Part 2, following avadomide alone
[18] = Part 2, following avadomide plus itraconazole
[19] = Part 3, following avadomide alone
[20] = Part 3, following avadomide plus fluvoxamine
[21] = Part 4, following avadomide plus rifampin
[22] = avadomide + rifampin /avadomide
[23] = oral, 3 mg, avadomide alone, Part 4, N 19, ANOVA
[24] = oral, avadomide + rifampin, N 18, ANOVA
[25] = avadomide + fluvoxamine/avadomide
[26] = fluvoxamine coadministration versus alone
[27] = oral, 3 mg, avadomide alone, Part 3, N 18, ANOVA
[28] = oral, avadomide + fluvoxamine, N 18, ANOVA

SMILES: Nc1cccc2c1C(=O)N(C1CCC(=O)NC1=O)C2=O (centres unmarked) [pomalidomide]
- AUC, % of that when administered alone [1, 12]: 79.7%
- Cmax, % of that when administered alone [1, 12]: 75.0%
- AUC, % of that when administered alone [1, 13]: 118.8%
- Cmax, % of that when administered alone [1, 13]: 107.3%
- AUC, % of that when administered alone [2]: 225.1%
- Cmax, % of that when administered alone [2]: 123.7%
- metabolism and elimination [3]: primarily metabolized by CYP1A2 and CYP3A, with a low fraction excreted in urine as unchanged drug

SMILES: CO[C@H]1/C=C/O[C@@]2(C)Oc3c(C)c(O)c4c(O)c(c(/C=N/N5CCN(C)CC5)c(O)c4c3C2=O)NC(=O)/C(C)=C\C=C\[C@H](C)[C@H](O)[C@@H](C)[C@@H](O)[C@@H](C)[C@H](OC(C)=O)[C@@H]1C [rifampin, reference compound]
- number of TEAEs reported [4, 14]: 5 TEAEs
- subjects reporting TEAEs [4, 14]: 22.2%
- increase in conversion of caffeine to paraxanthine mediated by CYP1A2 [5]: 15%

SMILES: COCCCC/C(=N\OCCN)c1ccc(C(F)(F)F)cc1 [fluvoxamine, reference compound]
- number of TEAEs reported [4, 15]: 11 TEAEs
- subjects reporting TEAEs [4, 15]: 31.6%

- geometric mean ratio of AUC0-t to AUC0-inf ([7]; avadomide 3 mg alone and with itraconazole, 72-hour sampling): greater than 90%
- AUC0-t, Ratio of Geometric LS Means [7, 16]: 100.54%
- Cmax, Ratio of Geometric LS Means [7, 16]: ~93.64%
- Tmax ([7]; oral): 1 h
- Vd/F ([7]; oral): 53.8 L
- half-life ([7]; oral): 8.79 h
- AUC(0-inf) ([7]; oral, 3 mg): 708 ng·h/mL
- AUC(0-t) ([7]; oral, 3 mg): 675 ng·h/mL
- Cmax ([7]; oral, 3 mg): 70.8 ng/mL
- AUC(0-inf) ([7]; po, 3 mg): 708 ng·h/mL
- AUC(0-t) ([7]; po, 3 mg): 675 ng·h/mL
- Cmax ([7]; po, 3 mg): 70.8 ng/mL
- Tmax ([7]; po, 3 mg): 1 h
- Vd/F ([7]; po, 3 mg): 54.7 L
- half-life ([7]; po, 3 mg): 8.94 h
- geometric mean ratio of AUC0-t to AUC0-inf ([9]; avadomide 3 mg alone and with rifampin, 72-hour sampling): greater than 90%
- AUC0-inf, Ratio of Geometric LS Means [9, 22]: 62.83%
- AUC0-t, Ratio of Geometric LS Means [9, 22]: 62.34%
- Cmax, Ratio of Geometric LS Means [9, 22]: 88.17%
- Tmax ([9]; oral): 0.53 h
- Vd/F ([9]; oral): 57.3 L
- half-life ([9]; oral): 6.08 h
- AUC(0-inf) [9, 23]: 733 ng·h/mL
- AUC(0-t) [9, 23]: 687 ng·h/mL
- Cmax [9, 23]: 74.8 ng/mL
- AUC(0-inf) [9, 24]: 460 ng·h/mL
- AUC(0-t) [9, 24]: 428 ng·h/mL
- Cmax [9, 24]: 65.9 ng/mL
- Tmax ([9]; po, 3 mg): 0.55 h
- Vd/F ([9]; po, 3 mg): 55 L
- half-life ([9]; po, 3 mg): 9.29 h
- geometric mean ratio of AUC0-t to AUC0-inf ([11]; avadomide 3 mg alone and with fluvoxamine, 72-hour sampling): greater than 90%
- AUC0-inf, Ratio of Geometric LS Means [11, 25]: 154.81%
- AUC0-t, Ratio of Geometric LS Means [11, 25]: 160.35%
- Cmax, Ratio of Geometric LS Means [11, 25]: 107.59%
- decrease of apparent clearance [11, 26]: 34%
- prolongation of avadomide t½ [11, 26]: 50%
- Tmax ([11]; oral): 0.79 h
- Vd/F ([11]; oral): 54.3 L
- half-life ([11]; oral): 13.7 h
- AUC(0-inf) [11, 27]: 709 ng·h/mL
- AUC(0-t) [11, 27]: 667 ng·h/mL
- Cmax ([11]; oral, 3 mg, avadomide alone, Part 3, N 19, ANOVA): 70.2 ng/mL
- AUC(0-inf) [11, 28]: 1100 ng·h/mL
- AUC(0-t) [11, 28]: 1070 ng·h/mL
- Cmax [11, 28]: 75.6 ng/mL
- Tmax ([11]; po, 3 mg): 0.5 h
- Vd/F ([11]; po, 3 mg): 55.2 L
- half-life ([11]; po, 3 mg): 9.16 h
SMILES: Cc1nc2cccc(N)c2c(=O)n1C1CCC(=O)NC1=O (centres unmarked) [Avadomide]
- enzymes involved in oxidative metabolism [6]: major enzymes involved in the oxidative metabolism; also recorded: major isozymes involved in oxidative metabolism; also recorded: metabolized mainly by CYP3A and CYP1A2 in vitro
- number of TEAEs reported [4, 17]: 2 TEAEs
- subjects reporting TEAEs [4, 17]: 10.5%
- number of TEAEs reported [4, 18]: 2 TEAEs
- subjects reporting TEAEs [4, 18]: 10.5%
- moderate TEAE of vomiting, considered related to the IP [4, 19]: 1 subject
- number of TEAEs reported [4, 19]: 7 TEAEs
- subjects reporting TEAEs [4, 19]: 15.8%
- number of TEAEs reported [4, 20]: 9 TEAEs
- subjects reporting TEAEs [4, 20]: 38.9%
- subjects reporting TEAEs ([4]; Part 4, after avadomide alone): No subjects reported TEAEs
- number of TEAEs reported [4, 21]: 1 TEAE
- subjects reporting TEAEs [4, 21]: 5.6%
- tolerability ([4]; single oral dose of 3 mg alone or coadministered with fluvoxamine, itraconazole, or rifampin): well tolerated
- plasma avadomide t½ (without CYP inhibition) ([8]; healthy subjects): ~8 h
- Tmax ([8]; single oral dose 3 to 15 mg, healthy adult subjects): approximately 1 hour
- tolerability ([8]; single oral doses of up to 15 mg, healthy subjects): well tolerated
- plasma exposure versus dose [10]: increased in a dose‐dependent manner

SMILES: CCC(C)n1ncn(-c2ccc(N3CCN(c4ccc(OCC5COC(Cn6cncn6)(c6ccc(Cl)cc6Cl)O5)cc4)CC3)cc2)c1=O (centres unmarked) [itraconazole, reference compound]
- subjects reporting TEAEs ([4]; Part 2, after itraconazole alone): No subjects reported TEAEs
